What was measured:
[1] = test system: MS2 coat protein; test: apparent Kd, MS2 coat protein; higher = weaker binding; RNA-MaP array; theophylline 2 mM where present
Method in brief: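 Apparent Kd: the median of filtered binding-curve fits from single clusters. Designs were transcribed on Illumina sequencing-chip clusters by stalled E. coli RNA polymerase and titrated with SNAP-549-labelled MS2 coat protein from 0.7 or 1.5 nM, doubling to 3 µM, in 100 mM Tris-HCl pH 7.5, 80 mM KCl, 4 mM MgCl2, BSA, DTT, yeast tRNA and Tween-20. Each series ran without and then with constant ligand, and green signal was normalised to red-channel RNA signal and control-cluster median Fmax.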

[2] = test system: MS2 coat protein; test: apparent Kd, MS2 coat protein; higher = weaker binding; RNA-MaP array
Method in brief: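 RNA designs were transcribed from sequenced DNA templates on an Illumina sequencing chip and then incubated at room temperature with fluorescently labeled MS2 coat protein at 1.5 nM to 3 μM, with or without input ligand, in Tris-HCl pH 7.5 buffer containing KCl, MgCl2, BSA, DTT, tRNA and Tween20. Incubation lasted 0.8–1.5 h at the lowest protein concentrations and 10–20 min at the highest. Apparent Kd is the median of binding-curve fits made for each cluster. Designs measured on fewer than 10 clusters were excluded.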

[3] = designed as: OFF switch for theophylline, no ligand
[4] = ligand present: theophylline, designed as: OFF switch for theophylline
[5] = designed as: ON switch for theophylline, no ligand
[6] = ligand present: theophylline, designed as: ON switch for theophylline
[7] = designed as: OFF switch for flavin mononucleotide, no ligand
[8] = ligand present: flavin mononucleotide, designed as: OFF switch for flavin mononucleotide
[9] = designed as: ON switch for flavin mononucleotide, no ligand
[10] = ligand present: flavin mononucleotide, designed as: ON switch for flavin mononucleotide

Row | Sequence | apparent Kd [1, 3] [nM] | apparent Kd [1, 4] [nM] | apparent Kd [1, 5] [nM] | apparent Kd [1, 6] [nM] | further results
1 | AGACAUGAGGAUCACCCAUGUAGUAUGGAUACCAGAUCCAGAUUUAUCCCUUGGCAGCUGUGGUACAGUGAUGGAUUGCUCCUAG | 31 | 40.8 |  |  | 
2 | ACGAACGAUAGUGAUACCAGACGUACAUGAGGAUCACCCAUGUUUUGGGUAAGGUUAAUAGUCCCUUGGCAGCACUUUAAGUUCG | 58.7 | 398 |  |  | 
3 | ACGAACGAUAGUGAUACCAGACGUACAUGAGGAUCACCCAUGUUAUACACAUGGUUUAUUGUCCCUUGGCAGCACGAUAAGUUCG | 225 | 287 |  |  | 
4 | UUUGAUAGGACAGAUACCAGCGUGUUAUAAAACAUGAGGAUCACCCAUGUAGUGAUCAAGCGCCCUUGGCAGCUGGUUUGUUAGG |  |  | 188 | 323 | 
5 | AGCGACAUGCAUGAUACCAGCUACAUGAGGAUCACCCAUGUACGUCAGUAAUGACUGUGUAGCCCUUGGCAGCAUAGAGCAUGUC | 18.3 | 48.6 |  |  | 
6 | UCGGCAGUGAACGAUACCAGCGUCACGUGGCCGGUGGUCACAUGAGGAUCACCCAUGUAACGCCCUUGGCAGCGUGCGCGUACCG | 23.9 | 129 |  |  | 
7 | UAUAUAUAAAUUGAUACCAGCGAGAAAACAUGAGGAUCACCCAUGUUCGCCCAUGUUAAGCGCCCUUGGCAGCAAUAUUAUUAUU | 24.5 | 73 |  |  | 
8 | AGAAUAACACAUGAGGAUCACCCAUGUGAUACCAGCUAGGAAACUAGCCCUUGGCAGCACAUAAUCCUCAUGAAUGUGCUGAAUA | 70.4 | 60.6 |  |  | 
9 | ACAUGAGGAUCACCCAUGUCAAGGCACGAUACCAGCUGAUCCCGUGGCCCUUGGCAGCGUCACGUUUGGUCCCGCGGAUGACACG |  |  | 89 | 95.8 | 
10 | GCUGUAAGUGCAGAUACCAGCAAGUGAGGUUUCAUAUGACAUGAGGAUCACCCAUGUAUCUGCCCUUGGCAGCUGCACUUACAGC |  |  | 21.4 | 15.2 | 
11 | UCAUUUGAGUGAGAUGUAAGGUAUCAUGAUACCAGUAGAUAAUUAUACCCUUGGCAGCAUGACAUGAGGAUCACCCAUGUACAUG | 11.1 | 10.3 |  |  | 
12 | AUGUCGUUGAAUAUAGCGGCUUGGAGUGAUACCAGAAUGAUCUAAUUCCCUUGGCAGCAUUACAUGAGGAUCACCCAUGUUCCAG |  |  | 51.1 | 39.7 | 
13 | UCGUGUGUUUCGGAUACCAGUGAAAUCGAUACAUGAGGAUCACCCAUGUGAGAGGAUGUACACCCUUGGCAGCUGUCUGUAGCGG |  |  | 48.9 | 37.4 | 
14 | AGUACACGAACGGAUACCAGCCGGACAUGAGGAUCACCCAUGUCCUACCUCUGUUCGGUUGGCCCUUGGCAGCCGUUCGUGUACA |  |  | 117 | 88.3 | 
15 | ACCCUAGCGAUCGCUCGCUAGGGUGCGGAUACCAGCGAGGUCCAUCGCCCUUGGCAGCCGAACAUGAGGAUCACCCAUGUCGGUA |  |  | 10.7 | 14.3 | 
16 | UUAUUUAUAUUAGAUACCAGUUUAAUGGCCGCAAAUCCUGACAUGAGGAUCACCCAUGUAAGCCCUUGGCAGCUGGUAUGGGUUU | 19.3 | 20.7 |  |  | 
17 | UGUAACAUGAGGAUCACCCAUGUAAGUGAUACCAGAUAAGUAGUAGUCCCUUGGCAGCAUAUUGGGAAAGUGUAUAGUCUAUAUU |  |  | 57.2 | 55.6 | 
18 | UGUCUAGUAAUCGAUACCAGCUACAUGAGGAUCACCCAUGUAGUUCGAACGGCCGCAUGUAGCCCUUGGCAGCGAAUAGUUACAU | 18.9 | 52.7 |  |  | 
19 | AAUUUGUCGGGUGAUACCAGCCUCGGCGCGUCUCGCGCUGAACAUGAGGAUCACCCAUGUGGCCCUUGGCAGCACAUGACAAAUC |  |  | 670 | 38.2 | 
20 | CAUACUUUAGUAUGACAUGUGGGCAGUGAUACCAGAUACGAAAGUAUCCCUUGGCAGCACAACAUGAGGAUCACCCAUGUAAUUA |  |  | 29.6 | 59.2 | 
21 | UUUACAUGAGGAUCACCCAUGUGCCAUGAUACCAGACAUGAAAAUGUCCCUUGGCAGCAUGAAUAAUCCUCGUCGGGAAACCGAC |  |  | 140 | 544 | 
22 | GUUAUGGACCUGGAUACCAGCUGGUACAAGGGCGGUCUACAUGAGGAUCACCCAUGUGUCAGCCCUUGGCAGCCAGCAACCCACU | 9.88 | 11.4 |  |  | 
23 | UUGGUAGGACAGCUCAUAUAAGCAUGUGAUACCAGCUAGAAAACUAGCCCUUGGCAGCACUUUACAUGAGGAUCACCCAUGUCCC | 165 | 460 |  |  | 
24 | GCCAGACAUGAGGAUCACCCAUGUAGCGAUACCAGCUCUGUUGUGAGCCCUUGGCAGCGCACUGGCAUCGCGGGUGAUCCUGCAU |  |  | 43.4 | 164 | 
25 | ACGUCUCGAAAACUCGUAGUAACAAUAGAUACCAGUAGCGAGAGUUACCCUUGGCAGCUACAUGAGGAUCACCCAUGUACGAGGA | 17.4 | 17.2 |  |  | 

Row | Sequence | apparent Kd [1, 3] [nM] | apparent Kd [1, 4] [nM] | apparent Kd [1, 5] [nM] | apparent Kd [1, 6] [nM] | further results
26 | AACAUGAGGAUCACCCAUGUAUUGGGUGAUACCAGCCUGAAUAAUGGCCCUUGGCAGCACCACGCUAACUUUAUGUCUGCGAACC |  |  | 92.2 | 162 | 
27 | AUCGUACCUGAAGAUACCAGCAUGUGAUCAUAACAUGAGGAUCACCCAUGUAAUCAGUGAUGCCCUUGGCAGCUUGAUCGGUACA |  |  | 40.8 | 19.2 | 
28 | UAAUAUCACAUAUUAUGGGUGUAAUGUGAUACCAGCUAGGAAACUAGCCCUUGGCAGCACAUGAGGAUCACCCAUGUAAGCUGUA | 77.9 | 49.7 |  |  | 
29 | GGUGGUGGGACGGAUACCAGCCACCGCGGCAACGCAACAUGAGGAUCACCCAUGUUGGGUGGCCCUUGGCAGCUGUCCUGCGGCG |  |  | 13.9 | 13.1 | 
30 | UUUUAAAGCAUGGCGUAUCGGAAAACCGAUACCAGUACAGAAAUGUACCCUUGGCAGCGGCAUUUUACAUGAGGAUCACCCAUGU | 14 | 40.3 |  |  | 
31 | UGUAACAUGAGGAUCACCCAUGUAAGUGAUACCAGAUAAGUAGUAGUCCCUUGGCAGCAUAUUGGGAAAGUGUAUAGUCUAUACG |  |  | 52.8 | 65.1 | 
32 | UGAACAUGAGGAUCACCCAUGUAGUCAGAUACCAGACACUGCAUGGUCCCUUGGCAGCUGAAGAGCGUUUGCCAAAUAACGUUCA |  |  | 162 | 567 | 
33 | AUUUCAAACAUGAGGAUCACCCAUGUCAAGUUUGAGCAACUAAGAAGGUCAGAUCCAUAAGCACUGAAGGAUAUUAAGAGGUAC |  |  |  |  | apparent Kd [2, 7]: 31.8 nM; apparent Kd [2, 8]: 22 nM
34 | GCGGGACAUGAGGAUCACCCAUGUGAGGAUAUGUGCAGUGGCAGGGACAGUUAAAAGUACAGAAGGCACAGCCC |  |  |  |  | apparent Kd [2, 7]: 19.7 nM; apparent Kd [2, 8]: 17.6 nM
35 | GGCGGGAGAAUAGGAUAUUCCGGUAAUCGACAUGAGGAUCACCCAUGUACCGUUCAACCGAUACCGAAGAAGGAUUAUAAGCCU |  |  |  |  | apparent Kd [2, 9]: 16.6 nM; apparent Kd [2, 10]: 13.8 nM
36 | AGCUCGACUCGCAGCUGGAUGCCCGCUUGCCGAGGACCGGUACGGCCGCCACUCGUCACUCGACAUGAGGAUCACCCAUGUGAUA |  |  |  |  | apparent Kd ([2]; designed as: OFF switch for tryptophan, no ligand): 88.3 nM; apparent Kd ([2]; ligand present: tryptophan, designed as: OFF switch for tryptophan): 45.6 nM
37 | UAGAAAUCCUUGCAGGAUAUGUUGGAGUCUACAUGAGGAUCACCCAUGUUUAGUAGCAGGCGACGACAGAAGGGCAAUCUCAUGAU |  |  |  |  | apparent Kd [2, 9]: 23.6 nM; apparent Kd [2, 10]: 9.18 nM
38 | AGGUGCAUCAAGAAGGAUGACAUGAGGAUCACCCAUGUACAAAAGGCGCGAUUUACAAAUCGUACAUAGGAUAUUGUGCAUGUU |  |  |  |  | apparent Kd [2, 9]: 71.2 nM; apparent Kd [2, 10]: 24.6 nM
39 | UACCCAUUAGAGAAGGUUGACGCCCUAGUUGUCAAAGGAUAUCUCCUCGAGGCUACACAUGAGGAUCACCCAUGUUCACAGGUC |  |  |  |  | apparent Kd [2, 7]: 9.35 nM; apparent Kd [2, 8]: 8.92 nM
40 | GCCUAUAUUGUCAGGAUAUGCAUAAAGGAAAAGAAGCAGAAGGGACAUGAGGAUCACCCAUGUUACAGCCAAUA |  |  |  |  | apparent Kd [2, 7]: 6.84 nM; apparent Kd [2, 8]: 12.6 nM
41 | UUAUAUUCUCAAUCGCCAUGUGCUUUAGAUACCAGUCUGAUAAAUGACCCUUGGCAGCUAGAGACAUGAGGAUCACCCAUGUCUU |  |  |  |  | apparent Kd [2, 3]: 10.6 nM; apparent Kd [2, 4]: 29.8 nM
42 | CUGCGCUCGAAGAAGGGCUGCCACAUGAGGAUCACCCAUGUCACUGACACCGAAGUUAGAAAGUAGCAGGAUAUUCAGGGUCCU |  |  |  |  | apparent Kd [2, 9]: 49.2 nM; apparent Kd [2, 10]: 32.4 nM
43 | UAGGUUAGGUAGAAGGGCAAGUAAUUCCACAUGAGGAUCACCCAUGUUCCUGUUUGGGAGGCUGUGCAGGAUAUACGAAAAUAA |  |  |  |  | apparent Kd [2, 7]: 117 nM; apparent Kd [2, 8]: 153 nM
44 | GUCCUCGACACGGCCGCCACUGGCUCGCCUGUUGGCGCCGACCCACAUGAGGAUCACCCAUGUUCCAGGACCGGGUGUCACAGCA |  |  |  |  | apparent Kd ([2]; designed as: ON switch for tryptophan, no ligand): 224 nM; apparent Kd ([2]; ligand present: tryptophan, designed as: ON switch for tryptophan): 157 nM
45 | AUAGUGCGGCUGAAGGAUAUGGAACCCGCGACAUGAGGAUCACCCAUGUACUUAAGCGACAUUUGCCAGAAGGUCAAGCAUUCCAU |  |  |  |  | apparent Kd [2, 9]: 13.3 nM; apparent Kd [2, 10]: 11.2 nM
46 | UUACAACAUGAGGAUCACCCAUGUUAGGAUAUACGAGGGACAGCGCGGUUAUAUCCCUGUAGAAGGAACACGGG |  |  |  |  | apparent Kd [2, 7]: 39.6 nM; apparent Kd [2, 8]: 47.6 nM
47 | GCACAACAUGAGGAUCACCCAUGUCGAGAUACCAGAACAUAUAUAUUCCCUUGGCAGCUCACACCUUUAAUGUAAAAUUCUUUGG |  |  |  |  | apparent Kd [2, 5]: 12.7 nM; apparent Kd [2, 6]: 14.5 nM
48 | GAUGGCCUAGGAUAUACGCGUUGGUUGGCUCGUCACGAUACACAUGAGGAUCACCCAUGUAGAAGGAGGAGAGU |  |  |  |  | apparent Kd [2, 7]: 10.5 nM; apparent Kd [2, 8]: 11.7 nM
49 | CAACAGGAGCAGAAGGUCCAACUCAUAAAUACGGAAGGAUAUGCGUGACCAACUAAAGAAACAUGAGGAUCACCCAUGUAAGCG |  |  |  |  | apparent Kd [2, 9]: 10.7 nM; apparent Kd [2, 10]: 7.53 nM
50 | AAUAAGAAAGGAUAUACAGAGGAUAAACUAAUAAAUAAAGGACAUGAGGAUCACCCAUGUAGAAGGUUCAAAAU |  |  |  |  | apparent Kd [2, 7]: 11.9 nM; apparent Kd [2, 8]: 11.7 nM
